The list is not random: actives were taken first. Their share in the collection is about 3.1%.
Apaf-1 inh: inhibitors of human Apaf-1 apoptosome; O14727; reconstituted apoptosome caspase-3 activity, DEVD-Rh110 fluorescence; inhibition, % at 20 µM; 0.71% of 330,000 active; AID 489030; active = inhibition of at least 40% at 20 µM
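Assay system – apoptosome proteins · Medium – Hepes buffer, pH 7.5 · Also added – cytochrome c with DEVD-Rh110 · Timing – 30 min compound preincubation, 50 min activation, room temperature · Detection – Rh110 fluorescence, excitation 480 nm, emission 540 nm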
PREPL inhibitor: inhibits the human prolyl oligopeptidase-like enzyme; inhibition, % at 5.96 µM; recombinant PREPL, fluorescence polarization activity-based probe; Q4J6C6; 0.68% of 320,000 active
MEKK2 mut-MEK5: signal of MEK5 binding to mutant human MEKK2 PB1 domain; bead flow cytometry, Alexa488-MEK5 binding to MEKK2 mutant; percent response, % at 10 µM; AID 1530; 0.35% of 290,000 active; in the data active = percent response above about 24%, passing the limit was not always enough
MEKK2 WT-MEK5: raises or lowers MEK5 binding to wildtype human MEKK2 PB1 domain; Q9Y2U5; bead flow cytometry, Alexa488-MEK5 binding to MEKK2 WT; actives lie on both sides; binding response (% of control), % at 10 µM; 1.1% of 290,000 active; in the data active = binding response below about 67% or above about 130%
MEKK3 PB1 HTS: modulators (inhibitors or enhancers) of MEK5 binding to human MEKK3 PB1 domain; Q99759; bead-based flow cytometry, Alexa488-MEK5 binding to MEKK3; actives lie on both sides; 0 = blocked by unlabeled MEK5, 100 = vehicle; binding response (% of control), % at 10 µM; 1.4% of 290,000 active; AID 1529;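 active = binding response more than 3 SD above or below the average of its plate-row segment, actives on both sides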;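 note: Alexa488 bead fluorescence after subtracting the streptavidin-only scavenger bead signal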
UBC13 polyUb: inhibitors of human UBC13 polyubiquitin chain formation; 0.47% of 330,000 active; P61088; TR-FRET; AID 485273; inhibition, % at 20 µM; in the data active = inhibition above about 45%, passing the limit was not always enough
MEKK2wt confirm: raises or lowers MEK5 binding to wildtype human MEKK2, retest. shares compounds with MEKK3 PB1 HTS. AID 1892. binding response (% of control), % at 10 µM. 2.4% of 5,900 active. bead flow cytometry, Alexa488-MEK5 binding to MEKK2 WT; actives lie on both sides; in the data active = binding response below about 16% or above about 210%; inactive = in between
MEKK2mut confirm: signal of MEK5 binding to mutant human MEKK2, retest; shares compounds with MEKK3 PB1 HTS; bead flow cytometry, Alexa488-MEK5 binding to MEKK2 mutant; percent response, % at 10 µM; 2% of 5,900 active; in the data active = percent response mostly above about 71%, no sharp cut-off; inactive = mostly below about 38%;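 note: higher means compound restores mutant binding toward wildtype level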
MEKK3 confirm: MEKK3-MEK5 PB1 inhibition, single concentration confirmation; shares compounds with MEKK3 PB1 HTS; bead flow cytometry, Alexa488-MEK5 binding to MEKK3; active compounds read low; binding response (% of control), % at 10 µM; 1.8% of 5,900 active;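 active = binding response below 72% of control, or above a set upper limit, though filed actives all read lower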;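 note: lower values mean stronger disruption of MEK5 binding to MEKK3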
PREPL inh cf: human PREPL inhibition, confirmation. shares compounds with PREPL inhibitor. recombinant PREPL, fluorescence polarization activity probe. inhibition, % at 5.96 µM. 67% of 2,000 active
Casp3 UBC13 ctr: inhibits human caspase-3 in UBC13 counter-screen; Recombinant caspase-3, Caspase-Glo 3/7 luminescence, 60 min; inhibition, % at 20 µM; 4% of 1,400 active; shares compounds with UBC13 polyUb; AID 488856;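 active = mean inhibition across replicates above about 26%, limit read from the data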
UBC13 confirm: human UBC13 polyubiquitin inhibition, confirmed. shares compounds with UBC13 polyUb. UBC13 polyubiquitination, TR-FRET, biochemical. inhibition, % at 10 µM. 68% of 1,400 active; in the data active = inhibition above about 45%
Large screens that a line does not name were inactive (follow-up assays come after a bar, where shown); [ ] = remark or other dose. Cut-off read from the data, not from the text of the source, unless noted: active = inhibition above about 43%; inactive = the rest.

O=C(CN1C(=O)C(=O)N(C2CCCC2)C1=O)NCCc1ccc(Cl)cc1Cl	none (no result: MEKK2 mut-MEK5, MEKK2 WT-MEK5, MEKK3 PB1 HTS)
Cc1ccc(C(=O)N/C(=C\c2ccc(-c3ccc(Cl)cc3)o2)C(=O)NCCCN(C)C)cc1	MEKK3 PB1 HTS 43[inhibitor], UBC13 polyUb 47 | MEKK2wt confirm inactive | MEKK2mut confirm inactive | MEKK3 confirm inactive | Casp3 UBC13 ctr inactive | UBC13 confirm 70
CCOC(=O)C1(CCOc2ccccc2)CCN(Cc2cccc3c2OCO3)CC1	none
COC(=O)c1c(NC(=S)NN2CCN(C)CC2)sc2c1CCC(C)C2 (centres undefined)	MEKK2 WT-MEK5 163, UBC13 polyUb 62 | MEKK2wt confirm inactive | MEKK2mut confirm inactive | MEKK3 confirm inactive | Casp3 UBC13 ctr inactive | UBC13 confirm 91
C#CCOCCOCCOCCNc1nc(N2CCN(C(=O)[C@H]([C@@H](C)CC)n3cc([C@@H](N)Cc4ccc(O)cc4)nn3)CC2)nc(N2CCN(C(=O)[C@H]([C@@H](C)CC)n3cc([C@@H](N)CC(C)C)nn3)CC2)n1	MEKK2 WT-MEK5 139, UBC13 polyUb 68 | MEKK2wt confirm inactive | MEKK2mut confirm inactive | MEKK3 confirm inactive | Casp3 UBC13 ctr inactive | UBC13 confirm inactive
C#CCOCCOCCOCCNc1nc(N2CCN(C(=O)[C@H]([C@@H](C)CC)n3cc([C@@H](N)Cc4ccc(O)cc4)nn3)CC2)nc(N2CCN(C(=O)[C@H](Cc3ccc(O)cc3)n3cc([C@@H](N)CC(C)C)nn3)CC2)n1	MEKK2 WT-MEK5 181, UBC13 polyUb 45 | MEKK2wt confirm inactive | MEKK2mut confirm inactive | MEKK3 confirm inactive | Casp3 UBC13 ctr inactive | UBC13 confirm inactive
COc1ccc(C)cc1NC(=O)COC(=O)c1ccc([N+](=O)[O-])o1	none
CCOc1cc(CNCCc2ccc(S(N)(=O)=O)cc2)ccc1OCc1ccc(Cl)cc1	MEKK2 mut-MEK5 46, MEKK2 WT-MEK5 214, UBC13 polyUb 58 | MEKK2wt confirm inactive | MEKK2mut confirm inactive | MEKK3 confirm inactive | Casp3 UBC13 ctr inactive | UBC13 confirm 66
O=C(C[n+]1ccc(CCSc2ccc(F)cc2)cc1)c1ccccc1	PREPL inhibitor 53, MEKK2 mut-MEK5 249, MEKK2 WT-MEK5 61, UBC13 polyUb 72 | MEKK2wt confirm inactive | MEKK2mut confirm inactive | MEKK3 confirm inactive | PREPL inh cf 44 | Casp3 UBC13 ctr inactive | UBC13 confirm 124
COc1ccc(OCc2nc3c4cc(OC)c(OC)cc4nc(=S)n3[nH]2)cc1	MEKK3 PB1 HTS 128, UBC13 polyUb 59 | MEKK2wt confirm inactive | MEKK2mut confirm inactive | MEKK3 confirm inactive | Casp3 UBC13 ctr inactive | UBC13 confirm inactive
COc1ccc(CCN2CCC(Nc3nc4ccccc4n3Cc3ccc(F)cc3)CC2)cc1	Apaf-1 inh 56, MEKK2 mut-MEK5 38, MEKK2 WT-MEK5 150, UBC13 polyUb 48 | MEKK2wt confirm inactive | MEKK2mut confirm inactive | MEKK3 confirm inactive | Casp3 UBC13 ctr inactive | UBC13 confirm inactive
O=C(Nc1ccccc1)N1CCC(C(=O)N2CCCC(C(F)(F)F)C2)CC1 (centres undefined)	none
CC(C)(c1ccccc1)c1ccc(OCC(O)CNC2CCN(Cc3ccccc3)CC2)cc1 (centres undefined)	MEKK2 mut-MEK5 62, MEKK2 WT-MEK5 252, UBC13 polyUb 63 | MEKK2wt confirm inactive | MEKK2mut confirm inactive | MEKK3 confirm inactive | Casp3 UBC13 ctr inactive | UBC13 confirm 70
Cc1cc(C2N=C(N)Nc3nc4ccccc4n32)c(C)n1-c1ccccc1Cl (centres undefined)	MEKK2 mut-MEK5 26, MEKK2 WT-MEK5 138, UBC13 polyUb 46 | MEKK2wt confirm inactive | MEKK2mut confirm inactive | MEKK3 confirm inactive | Casp3 UBC13 ctr inactive | UBC13 confirm 55
CN(C)CCNc1ncnc2c1sc1nc(-c3ccccc3)c3c(c12)CCCC3	MEKK2 mut-MEK5 61, MEKK2 WT-MEK5 201, UBC13 polyUb 62 | MEKK2wt confirm 209 | MEKK2mut confirm inactive | MEKK3 confirm inactive | Casp3 UBC13 ctr inactive | UBC13 confirm 103
C#CCOCCOCCOCCNc1nc(N2CCN(C(=O)[C@H](CCCCN)n3cc([C@@H](N)C(C)CC)nn3)CC2)nc(N2CCN(C(=O)[C@H](Cc3cc4ccccc4[nH]3)n3cc([C@@H](N)CC(C)C)nn3)CC2)n1 (some centres undefined)	PREPL inhibitor 58, MEKK2 mut-MEK5 93, MEKK2 WT-MEK5 237, UBC13 polyUb 100 | MEKK2wt confirm inactive | MEKK2mut confirm inactive | MEKK3 confirm inactive | PREPL inh cf 58 | Casp3 UBC13 ctr inactive | UBC13 confirm 116
CCCC[C@@H](CNC)NC[C@H](NCCCCC1CCCCC1)C(C)C	MEKK2 mut-MEK5 30, UBC13 polyUb 66 | MEKK2wt confirm inactive | MEKK2mut confirm inactive | MEKK3 confirm inactive | Casp3 UBC13 ctr inactive | UBC13 confirm 45
COc1ccc(-c2cc(C#N)nc(N3CCNCC3)n2)cc1	MEKK2 mut-MEK5 57, MEKK2 WT-MEK5 215, UBC13 polyUb 98 | MEKK2wt confirm 223 | MEKK2mut confirm 71 | MEKK3 confirm inactive | Casp3 UBC13 ctr inactive | UBC13 confirm 74
Cc1ccc(CNC(=O)c2cc(C)nn2-c2ccccc2)cc1	none
COC(=O)c1cc2c(-c3ccccc3)c(C)c3ccccn3c-2c1C(=O)OC	none

Assay outcomes from PubChem.
